Source: ChEMBL document CHEMBL4152343, “Design, Synthesis, and Pharmacological Evaluation of Second-Generation Tetrahydroisoquinoline-Based CXCR4 Antagonists with Favorable ADME Properties” (J Med Chem, 2018)

Tests used:
[1] = target: T1, C-X-C chemokine receptor type 4 (Homo sapiens, UniProt P61073); assay: Antagonist activity at CXCR4 in human CCRF-CEM cells assessed as inhibition of SDF-1alpha-induced calcium release preincubated for 25 mins followed by SDF-1alpha stimulation and measured for 90 secs by calcium flux assay; type: functional, cell-based
T1 sequence (P61073 whole entry): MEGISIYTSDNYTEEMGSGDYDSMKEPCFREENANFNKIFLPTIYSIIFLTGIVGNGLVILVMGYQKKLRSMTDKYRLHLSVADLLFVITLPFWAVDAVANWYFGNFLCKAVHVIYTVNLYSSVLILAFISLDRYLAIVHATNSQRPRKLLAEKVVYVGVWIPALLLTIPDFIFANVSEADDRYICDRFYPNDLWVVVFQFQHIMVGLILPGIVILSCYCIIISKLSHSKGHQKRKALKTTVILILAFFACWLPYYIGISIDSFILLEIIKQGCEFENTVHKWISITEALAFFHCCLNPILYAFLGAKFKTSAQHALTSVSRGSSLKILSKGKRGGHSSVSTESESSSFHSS

[2] = target: Muscarinic acetylcholine receptor; assay: Antagonist activity at mAChR in human CCRF-CEM cells assessed as inhibition of acetylcholine-induced calcium release preincubated for 25 mins followed by acetylcholine stimulation and measured for 90 secs by calcium flux assay; type: functional, cell-based
Procedure, shortened: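 Endogenous muscarinic receptors in CCRF-CEM cells (HBSS/HEPES/BSA buffer, 40,000 cells/well, dye-loaded 30 min at 37°C). Calcium flux recorded 90 s by FDSS. IC50 by 4-parameter logistic fit against an internal control compound; duplicate wells, single experiment.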

[3] = target: Cytochrome P450 2D6 (Homo sapiens, UniProt P10635); assay: Inhibition of recombinant human CYP2D6 expressed in insect cells microsomes using AMMC as substrate preincubated for 30 mins followed by NADP addition and measured after 45 mins by fluorescence analysis; type: ADME
Sequence of Cytochrome P450 2D6 (P10635 whole entry): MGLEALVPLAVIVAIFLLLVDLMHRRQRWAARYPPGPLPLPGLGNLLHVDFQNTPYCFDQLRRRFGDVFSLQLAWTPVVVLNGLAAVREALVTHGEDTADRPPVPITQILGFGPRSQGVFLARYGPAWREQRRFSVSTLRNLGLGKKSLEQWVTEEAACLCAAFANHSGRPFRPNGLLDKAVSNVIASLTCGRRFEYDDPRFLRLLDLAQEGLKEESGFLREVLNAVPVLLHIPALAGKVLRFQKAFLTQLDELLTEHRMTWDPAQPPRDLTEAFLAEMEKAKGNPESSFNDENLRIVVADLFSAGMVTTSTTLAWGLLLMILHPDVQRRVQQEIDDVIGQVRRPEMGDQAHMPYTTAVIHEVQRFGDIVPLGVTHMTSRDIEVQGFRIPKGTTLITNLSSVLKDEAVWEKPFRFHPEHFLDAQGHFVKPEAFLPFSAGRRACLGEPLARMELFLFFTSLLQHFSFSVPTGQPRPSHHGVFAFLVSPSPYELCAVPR

[4] = Metabolic stability in human liver microsomes assessed as parent compound remaining after 10 mins by LC-MS/MS analysis; type: ADME, microsome; details: read-out: Stability
Procedure, shortened: (§1)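 Compound depletion measured by LC/MS/MS after 10 min at 37 °C in liver microsome preparations (CYP450 and other NADP-dependent enzymes). Values are % of compound remaining; duplicates in a single experiment.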

[5] = Metabolic stability in mouse liver microsomes assessed as parent compound remaining after 10 mins by LC-MS/MS analysis; type: ADME, microsome; details: read-out: Stability; procedure, shortened: as §1
[6] = target: Cytochrome P450 3A4 (Homo sapiens, UniProt P08684); assay: Inhibition of human CYP3A4; type: ADME
Sequence of Cytochrome P450 3A4 (P08684 whole entry): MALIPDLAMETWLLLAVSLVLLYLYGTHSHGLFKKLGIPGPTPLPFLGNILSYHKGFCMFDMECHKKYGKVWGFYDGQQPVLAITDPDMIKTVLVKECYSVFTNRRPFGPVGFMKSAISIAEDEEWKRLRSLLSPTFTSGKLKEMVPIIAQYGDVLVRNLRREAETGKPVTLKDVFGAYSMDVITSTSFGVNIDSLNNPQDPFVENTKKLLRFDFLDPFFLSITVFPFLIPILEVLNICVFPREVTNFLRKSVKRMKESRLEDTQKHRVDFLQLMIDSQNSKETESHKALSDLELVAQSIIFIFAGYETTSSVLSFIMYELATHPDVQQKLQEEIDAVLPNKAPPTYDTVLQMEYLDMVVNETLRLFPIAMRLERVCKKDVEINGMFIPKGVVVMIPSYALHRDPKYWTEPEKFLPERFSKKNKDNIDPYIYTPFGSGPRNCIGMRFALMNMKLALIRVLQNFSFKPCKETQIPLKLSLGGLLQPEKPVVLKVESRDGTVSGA

[7] = target: Voltage-gated inwardly rectifying potassium channel KCNH2 (Homo sapiens, UniProt Q12809); assay: Displacement of [3H]astemizole from human ERG expressed in HEK cell membranes
Sequence of Voltage-gated inwardly rectifying potassium channel KCNH2 (Q12809 whole entry): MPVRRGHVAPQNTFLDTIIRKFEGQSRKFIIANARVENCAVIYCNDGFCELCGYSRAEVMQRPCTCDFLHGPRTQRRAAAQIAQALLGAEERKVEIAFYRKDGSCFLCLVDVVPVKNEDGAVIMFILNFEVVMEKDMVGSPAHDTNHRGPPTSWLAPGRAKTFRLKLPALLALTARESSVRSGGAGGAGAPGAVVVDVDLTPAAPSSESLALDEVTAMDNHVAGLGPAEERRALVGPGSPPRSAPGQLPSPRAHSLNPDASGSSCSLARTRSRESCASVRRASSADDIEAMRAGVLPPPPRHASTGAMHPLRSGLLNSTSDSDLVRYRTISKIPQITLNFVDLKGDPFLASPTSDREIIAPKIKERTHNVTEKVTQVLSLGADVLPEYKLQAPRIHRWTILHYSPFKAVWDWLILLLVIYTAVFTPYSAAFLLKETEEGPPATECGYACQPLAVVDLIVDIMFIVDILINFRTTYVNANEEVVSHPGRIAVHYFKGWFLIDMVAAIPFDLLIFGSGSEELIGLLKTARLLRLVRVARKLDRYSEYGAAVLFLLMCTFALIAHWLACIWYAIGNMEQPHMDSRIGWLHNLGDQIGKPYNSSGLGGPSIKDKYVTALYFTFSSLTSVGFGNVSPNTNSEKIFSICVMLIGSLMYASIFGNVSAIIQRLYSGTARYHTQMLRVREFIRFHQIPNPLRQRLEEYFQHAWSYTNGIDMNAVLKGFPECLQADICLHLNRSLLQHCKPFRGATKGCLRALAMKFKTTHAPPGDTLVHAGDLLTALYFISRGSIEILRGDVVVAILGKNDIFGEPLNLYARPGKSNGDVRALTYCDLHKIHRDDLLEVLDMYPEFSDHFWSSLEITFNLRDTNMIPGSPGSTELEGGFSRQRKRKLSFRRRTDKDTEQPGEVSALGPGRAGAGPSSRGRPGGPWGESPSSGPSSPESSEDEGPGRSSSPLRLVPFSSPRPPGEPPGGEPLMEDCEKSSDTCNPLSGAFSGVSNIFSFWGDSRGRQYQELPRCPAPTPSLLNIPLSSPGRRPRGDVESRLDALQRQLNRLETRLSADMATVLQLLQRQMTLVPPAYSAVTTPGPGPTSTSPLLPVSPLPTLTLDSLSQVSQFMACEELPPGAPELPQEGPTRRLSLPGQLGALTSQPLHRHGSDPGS
Procedure, shortened: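 Binding assay measuring [3H]astemizole displacement in HEK membranes overexpressing hKv11.1.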

[8] = target: T1, C-X-C chemokine receptor type 4; assay: Agonist activity at CXCR4 in human CCRF-CEM cells assessed as induction of calcium release incubated for 25 mins by calcium flux assay; type: functional, cell-based
Procedure, shortened: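 CCRF-CEM T lymphoblasts (endogenous CXCR4) in HBSS/20 mM HEPES/0.1% fatty-acid-free BSA, 40,000 cells/well, dye-loaded 30 min at 37°C, then 15 min at room temperature. Compounds added at final 25,000–0.423 nM (0.5% DMSO) and calcium flux read by FDSS for 90 s.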

[9] = target: Voltage-gated L-type calcium channel (Homo sapiens, UniProt Q13936+Q13698+Q01668+O60840); assay: Antagonist activity at L-type calcium channel (unknown origin); type: protein assay
[10] = Permeability of compound at pH 7.4 by PAMPA; type: ADME; details: read-out: permeability
Procedure, shortened: (§2)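 Compound from 10 mM DMSO stock diluted 1:100 to 100 µM (1% DMSO) in pH 7.4 or pH 5.5 donor buffer, then filtered. Lipid-coated filter membrane with pH 7.4 acceptor buffer; incubated 4 h at room temperature. UV plate reading gives Pc. Duplicates in two independent experiments unless noted.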

[11] = species: Homo sapiens; assay: Selectivity index, ratio of IC50 for antagonist activity at mAChR in human CCRF-CEM cells to IC50 for antagonist activity at CXCR4 in human CCRF-CEM cells; type: cell-based
[12] = Permeability of compound at pH 5.5 by PAMPA; type: ADME; details: read-out: permeability; procedure, shortened: as §2

SMILES | IC50 [1] [µM] | IC50 [2] [µM] | IC50 [3] [µM] | remaining at 10 min [4] [%] | remaining at 10 min [5] [%] | IC50 [6] [µM] | IC50 [7] [µM] | EC50 [8] [µM] | IC50 [9] [µM] | Papp [10] [×10⁻⁶ cm/s] | Ratio IC50 [11] | Papp [12] [×10⁻⁶ cm/s]
CN(C[C@H]1Cc2c(cccc2N2CCNCC2)CN1)[C@H]1CCCc2cccnc21 | 0.00608 | 7.18 | > 20 | 99.7 | 19.9 | > 20 | 20.3 | > 30 | > 80 |  |  | 
CN(C[C@H]1Cc2c(cccc2N2CCN3CCC[C@@H]3C2)CN1)[C@H]1CCCc2cccnc21 | 0.00359 | 26.1 | > 20 | 52.2 | 36.7 | > 20 |  | > 30 |  | 74 | > 5000 | 
CN(C[C@H]1Cc2c(cccc2N2CCN(Cc3ccccn3)CC2)CN1)[C@H]1CCCc2cccnc21 | 0.00447 | 10.8 | 11 | 4.2 | 40.4 | 6.79 |  | > 30 |  |  |  | 8.2
